Most compounds without a hit are left out; they make up all but 3.9% or so of the library.
AHR act = activates the human aryl hydrocarbon receptor; P35869; AHR-responsive luciferase reporter cells, luminescence; activation, % at 5 µM; hit rate 2.5% among 320,000; AID 2796; in the data active = activation above about 47%;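 note: 0% = vehicle wells and 100% = reference agonist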
HIF activator = HIF pathway transcriptional activation; U2OS HRE-luciferase reporter, luminescence; normalized: DMSO 0%, desferrioxamine 100%; activation, % at 7.5 µM (by protocol); hit rate 0.32% among 300,000;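 active = mean activation of at least 10% of the iron chelator positive control signal, with at least half of replicates also reaching 10%; inconclusive = mean and replicate majority disagree about reaching 10%; inactive = mean and most replicates under 10%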
FXN GAA850 act = frataxin GAA850 promoter activation; HEK293 lucGAA850 FXN promoter luciferase reporter, 24 h; percent of 10 µM SAHA response; activation, % at 6 µM; hit rate 0.56% among 360,000; AID 540364;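 active = activation above the average of all compounds screened plus 3 SD, cutoff fixed separately per campaign, cut at about 7.5% in these data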;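 note: 0% = DMSO wells and 100% = 10 µM SAHA wells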
SR-BI DiI-HDL act = activators of SR-BI mediated HDL lipid uptake; CHO ldlA[mSR-BI] cells, DiI-HDL uptake fluorescence, 3 h; 100 = double the neutral-control signal; AID 504775; hit rate 0.096% among 320,000; activation, % at 12.5 µM;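 active = mean replicate activation of at least 60% and every replicate at or above 60%; inconclusive = mean or all-replicate condition met, but not both; inactive = mean below 60% and not all replicates reaching 60%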;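 note: 0% = median plate neutral-control signal and 100% = twice that signal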
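Test system: SR-BI-overexpressing, LDLR-lacking CHO cells; Medium: Ham's F12 with 0.5% BSA, HEPES 25 mM, pH 7.4; Schedule: 3 h, 37 °C; Technique: bottom-read fluorescence, 550/595 nm.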
ABCB6 inh 2 = human ABCB6 transporter inhibition; hit rate 0.19% among 360,000; AID 602162; K562-ABCB6 porphyrin accumulation, flow cytometry, 1 h; active compounds read low; fluorescence ratio to DMSO, % at 10 µM;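 active = fluorescence ratio to DMSO below 75%, the collection mean minus 3 SD; inconclusive = too few cells collected in the well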;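 note: signal is porphyrin accumulated inside mitochondria; 100% equals median channel fluorescence of DMSO control wells; lower ratio means ABCB6 inhibition with less porphyrin fluorescence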
SR-BI DiI inh = mouse SR-BI HDL lipid transfer inhibition; Q61009; ldlA[mSR-BI] CHO cells, DiI-HDL uptake fluorescence, 3 h; inhibition, % at 12.5 µM; hit rate 0.96% among 320,000;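 active = mean replicate inhibition of at least 70% and a set share of replicates each scoring 70 or more; inconclusive = meets just one of the two criteria; inactive = fails both criteria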;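 note: 0% = median of neutral control wells and 100% = median of positive control wells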
Target sequence (Q61009 whole entry, looked up): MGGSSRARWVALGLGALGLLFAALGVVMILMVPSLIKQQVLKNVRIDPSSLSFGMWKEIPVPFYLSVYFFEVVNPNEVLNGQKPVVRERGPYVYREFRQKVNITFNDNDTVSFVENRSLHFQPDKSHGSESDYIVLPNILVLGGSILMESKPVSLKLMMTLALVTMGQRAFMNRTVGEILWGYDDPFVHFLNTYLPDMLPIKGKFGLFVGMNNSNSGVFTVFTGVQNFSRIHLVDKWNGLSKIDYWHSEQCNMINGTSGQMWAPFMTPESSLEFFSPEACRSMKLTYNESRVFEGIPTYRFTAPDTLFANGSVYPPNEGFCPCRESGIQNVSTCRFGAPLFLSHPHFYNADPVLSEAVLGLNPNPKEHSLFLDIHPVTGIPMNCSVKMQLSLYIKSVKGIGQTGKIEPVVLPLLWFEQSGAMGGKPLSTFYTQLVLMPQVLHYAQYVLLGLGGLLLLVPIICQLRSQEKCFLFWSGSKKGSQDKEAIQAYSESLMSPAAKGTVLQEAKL
Numbers without * were called inactive; ? = inconclusive; . = not tested or not shown.

SMILES	AHR act	HIF activator	FXN GAA850 act	SR-BI DiI-HDL act	ABCB6 inh 2	SR-BI DiI inh
C/C(=N\Nc1ccccn1)c1ccc(Br)s1	70*	2	4	.	89	.
COc1ccccc1-c1nnc(SCC(=O)Nc2ccc(Cl)cc2Cl)o1	57*	2	1	-9	104	9
CCOc1ccc(NC(=O)CN2CCN(CC(=O)Nc3ccccc3OC)CC2)cc1	0	1	1	-78	90	78*
O=C1[C@H]2[C@@H](c3ccc(F)cc3)N3C(=O)N(c4ccccc4)C(=O)[C@@]3(Cc3ccc(Cl)cc3)[C@H]2C(=O)N1C1CCCCC1	2	1	11*	32	99	-32
COc1ccc(S(=O)(=O)N2CCOCC2)cc1OC	1	0	-1	12	103	-12
COc1ccccc1-c1nnc(SCC(=O)Nc2ccc(S(N)(=O)=O)cc2)n1C	1	0	0	9	94	-9
Cc1ccc(-c2cc(C(=O)Nc3cc(C)on3)c3ccccc3n2)cc1	10	-1	1	-74	100	74*
Cc1ccc(S(=O)(=O)N2CCC(C(=O)NNC(=O)c3ccccc3O)CC2)cc1	1	1	-1	-81	97	81*
O=[N+]([O-])c1cccc(-c2ccc(C(=S)N3CCOCC3)o2)c1	12	3	5	-60	98	60
O=C(NC(=S)Nc1cc([N+](=O)[O-])ccc1Cl)c1ccccc1	71*	3	3	-53	90	53
Cc1ccc(C)c(NC(=O)C2(C)CC3c4ccccc4C2c2ccccc23)c1 (centres undefined)	1	.	2	.	108	.
CN(Cc1c(C(=O)N2CCc3ccccc3C2)nc2ccc(Cl)cn12)C(C1CC1)C1CC1	1	-1	3	15	94	-15
O=C(CSC1=NNC(c2ccccn2)S1)Nc1cccc(Cl)c1 (centres undefined)	6	2	3	-78	100	78*
COC(=O)c1ccccc1NC(=O)/C=N/O	2	0	4	7	98	-7
O=C(/C=C1\SC(=O)NC1=O)Nc1ccc(C(=O)O)cc1	1	-1	2	.	107	.
Cn1nc(NC(=O)C(F)(F)F)c2nccnc21	.	.	0	.	102	.
CCN1CCN(CCc2nc3cc([N+](=O)[O-])ccc3n2C)CC1	-1	-1	1	2	98	-2
O=[N+]([O-])c1ccc(N2CCN(c3ccccc3O)CC2)cc1	-6	1	6	.	102	.
Cc1cc(/C([O-])=C(/C(=S)Nc2ccccc2)[n+]2ccccc2)c(C)n1-c1ccccc1	28	-7	6	-10	99	10
COc1ccc(-c2cc(C(=O)Nc3ccc(O)cc3)c3ccccc3n2)cc1OC	10	0	4	-81	99	81*
N#Cc1c(C(F)(F)F)cc(-c2ccccc2)n(N)c1=O	3	-1	0	6	99	-6
CC(C)(C)C(=O)/C=c1\[nH]c(=O)/c(=C\c2ccccc2F)s1	53*	0	2	3	95	-3
COc1ccc(OC)c(NC(=O)c2[nH]c(C)c(C(C)=O)c2C)c1	75*	1	2	-71	99	?
CCOC(=O)c1ccc(NC(=O)CC2SC(=NC)N(C)C2=O)cc1 (centres undefined)	-1	0	0	-39	98	39
CCS(=O)(=O)N1CCN(c2ccc([N+](=O)[O-])c(NC(C)c3ccccc3)c2)CC1 (centres undefined)	2	0	1	-68	95	68
SMILES	AHR act	HIF activator	FXN GAA850 act	SR-BI DiI-HDL act	ABCB6 inh 2	SR-BI DiI inh
O=c1cc(O)c2sc(Nc3ccc(F)c(Cl)c3)nc2[nH]1	0	0	2	-37	104	37
COC(=O)[C@]1(Cc2ccccc2)N[C@H](CN(C)C(=O)Nc2ccccc2)[C@@H]2C(=O)N(Cc3ccccc3)C(=O)[C@@H]21	1	.	-6	9	101	-9
CC(CCc1ccccc1)NC(=O)C1CCCN(c2nnc(-n3cccc3)s2)C1 (centres undefined)	-1	0	-2	-60	105	60
CCCCC(=O)NC(c1ccc(N(CC)CC)cc1)c1ccc2cccnc2c1O (centres undefined)	1	97*	-4	-8	98	8
CC1Cc2ccccc2N1C(=O)CSc1nnnn1Cc1ccccc1 (centres undefined)	48*	0	0	14	102	-14
CC(NC(=S)NC(=O)c1ccccc1Br)c1ccccc1 (centres undefined)	19	-3	2	0	98	0
COc1ccc(Cl)c2sc(N(CCN(C)C)C(=O)CCS(=O)(=O)c3ccc(C)cc3)nc12	15	1	1	34	100	-34
O=C(COC(=O)c1nc(Cl)ccc1Cl)NC1CCS(=O)(=O)C1 (centres undefined)	0	0	0	30	101	-30
c1cc2c3c(cccc3c1)NC1(CCC3(CC1)Nc1cccc4cccc(c14)N3)N2	49*	-11	-2	23	98	-23
CN(CCC1CCCCO1)Cc1cn(C)nc1-c1ccc2c(c1)OCCO2 (centres undefined)	4	0	1	-3	101	3
CCCC(=O)N1CCC1(C)C(=O)NS(=O)(=O)c1ccc(C#N)cc1 (centres undefined)	.	.	3	.	89	.
O=c1[nH]c2cc3c(cc2cc1CN(CCCO)Cc1nnnn1Cc1ccc(F)cc1)OCO3	54*	0	2	14	109	-14
Cc1nc(NCCN2CCOCC2)c2oc3ccccc3c2n1	4	-11	-3	8	102	-8
CCn1c(C(=O)OC)cc2c1ccn2-c1ccc(F)cc1	39	3	7	-78	88	78*
CCSc1ncc(/C=N/Nc2ccc(Cl)cc2)n1C	103*	6	5	-42	97	42
COc1cccc(C=NNc2nnc(NN=Cc3cccc(OC)c3OC)c3ccccc23)c1OC	.	.	-3	-68	93	68
CN(C)/C=C(\C#N)C(N)=C(C#N)C#N	0	0	1	7	100	-7
CCNC(=S)N1CCC(NC(=O)c2ccco2)CC1	0	1	0	5	97	-5
CC(=O)Nc1nc(-c2ccc([N+](=O)[O-])cc2)cs1	-5	-1	0	1	97	-1
O=[N+]([O-])c1ccccc1/C=N/Nc1nc(N2CCCC2)nc(N2CCCC2)n1	51*	0	0	-54	96	54
CC(C)(C)c1nnc(NC(=O)COc2ccc3c(c2)OCO3)s1	60*	2	5	4	108	-4
COC(=O)c1cccc(N2CCCC2=O)c1	1	0	1	.	100	.
CC(C)NC(=S)N=Nc1c(O)[nH]c2ccc(C(C)C)cc12	67*	0	-1	-4	101	4
